# Source: ChEMBL document CHEMBL1649231, “In vitro activities of panduratin A against clinical Staphylococcus strains” (2009)
# Assays:
# Format in all cases: functional
# Mammaliicoccus sciuri [1] = test: Antimicrobial activity against methicillin-resistant coagulase-negative Staphylococcus sciuri after 24 hrs by broth microdilution method
# Summary of the method: (§1)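 Clinical isolates came from blood, body fluids, genital secretions, pus or sputum, identified conventionally or by Vitek. MICs were run by CLSI M7-A6 broth microdilution in Mueller-Hinton broth with 5 × 10^5 CFU/ml inoculum. Agents were twofold serially diluted, starting from 10% DMSO. Drug-free and uninoculated controls were included. Plates were incubated aerobically at 37°C for 24 h; MIC is the lowest concentration giving no visible growth.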
# Mammaliicoccus sciuri [2] = test: Antimicrobial activity against methicillin-resistant coagulase-negative Staphylococcus sciuri assessed as susceptible isolates after 24 hrs by broth microdilution method
# [3] = system: Staphylococcus epidermidis; test: Antimicrobial activity against methicillin-resistant coagulase-negative Staphylococcus epidermidis after 24 hrs by broth microdilution method; summary of the method: as §1
# Staphylococcus simulans [4] = test: Antimicrobial activity against methicillin-resistant coagulase-negative Staphylococcus simulans assessed as susceptible isolates after 24 hrs by broth microdilution method
# Staphylococcus simulans [5] = test: Antimicrobial activity against methicillin-susceptible coagulase-negative Staphylococcus simulans assessed as resistant isolates after 24 hrs by broth microdilution method
# Staphylococcus hominis [6] = test: Antimicrobial activity against methicillin-susceptible coagulase-negative Staphylococcus hominis assessed as intermediate resistant isolates after 24 hrs by broth microdilution method; conditions: pooled result: one value given for 5 cell lines, strains, targets or settings
# Mammaliicoccus sciuri [7] = test: Bactericidal activity against methicillin-susceptible coagulase-negative Staphylococcus sciuri after 24 hrs by plate counting method; conditions: for MBC: Mammaliicoccus sciuri, 24 h
# Summary of the method: (§2)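 Clinical staphylococcal isolates from patient body fluids, blood, genital secretions, pus or sputum; species by conventional methods or Vitek. Twofold dilutions in Mueller-Hinton broth, inoculum 5 × 10^5 CFU/ml, 37°C aerobic 24 h (CLSI M7-A6 microdilution). About 100 μl from each well without visible growth spread on MHA; 37°C 24 h. MBC = lowest concentration giving no growth on agar.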
# [8] = system: Staphylococcus epidermidis; test: Antimicrobial activity against methicillin-resistant coagulase-negative Staphylococcus epidermidis assessed as susceptible isolates after 24 hrs by broth microdilution method
# Mammaliicoccus sciuri [9] = test: Antimicrobial activity against methicillin-susceptible coagulase-negative Staphylococcus sciuri after 24 hrs by broth microdilution method; summary of the method: as §1
# Staphylococcus aureus [10] = test: Antimicrobial activity against methicillin-susceptible Staphylococcus aureus assessed as susceptible isolates after 24 hrs by broth microdilution method
# Staphylococcus hominis [11] = test: Antimicrobial activity against methicillin-resistant coagulase-negative Staphylococcus hominis after 24 hrs by broth microdilution method; summary of the method: as §1
# Staphylococcus aureus [12] = test: Antimicrobial activity against methicillin-susceptible Staphylococcus aureus assessed as intermediate resistant isolates after 24 hrs by broth microdilution method
# Staphylococcus simulans [13] = test: Antimicrobial activity against methicillin-resistant coagulase-negative Staphylococcus simulans assessed as intermediate resistant isolates after 24 hrs by broth microdilution method
# Staphylococcus hominis [14] = test: Antimicrobial activity against methicillin-resistant coagulase-negative Staphylococcus hominis assessed as susceptible isolates after 24 hrs by broth microdilution method
# [15] = system: Staphylococcus haemolyticus; test: Antimicrobial activity against methicillin-susceptible coagulase-negative Staphylococcus haemolyticus assessed as susceptible isolates after 24 hrs by broth microdilution method
# [16] = system: Staphylococcus haemolyticus; test: Antimicrobial activity against methicillin-susceptible coagulase-negative Staphylococcus haemolyticus after 24 hrs by broth microdilution method; summary of the method: as §1
# [17] = system: Staphylococcus epidermidis; test: Antimicrobial activity against methicillin-resistant coagulase-negative Staphylococcus epidermidis assessed as resistant isolates after 24 hrs by broth microdilution method
# Mammaliicoccus sciuri [18] = test: Antimicrobial activity against methicillin-resistant coagulase-negative Staphylococcus sciuri assessed as resistant isolates after 24 hrs by broth microdilution method
# Mammaliicoccus sciuri [19] = test: Antimicrobial activity against methicillin-susceptible coagulase-negative Staphylococcus sciuri assessed as susceptible isolates after 24 hrs by broth microdilution method
# Summary of the method: (§3)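 Clinical isolates from blood, body fluids, pus, sputum or genital secretions, identified conventionally or by Vitek, were tested alongside ATCC 29213 and ATCC 12228 controls. CLSI M7-A6 broth microdilution in Mueller-Hinton broth used twofold dilutions from a 10% DMSO solution and 5 × 10^5 CFU/ml inoculum. Drug-free and uninoculated wells served as controls; incubation was aerobic at 37°C for 24 h. MIC was the lowest concentration with no visible growth.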
# Staphylococcus hominis [20] = test: Antimicrobial activity against methicillin-susceptible coagulase-negative Staphylococcus hominis assessed as susceptible isolates after 24 hrs by broth microdilution method
# Staphylococcus hominis [21] = test: Bactericidal activity against methicillin-susceptible coagulase-negative Staphylococcus hominis after 24 hrs by plate counting method; conditions: for MBC: Staphylococcus hominis, 24 h; summary of the method: as §2
# Staphylococcus aureus [22] = test: Antimicrobial activity against methicillin-resistant Staphylococcus aureus assessed as resistant isolates after 24 hrs by broth microdilution method
# Staphylococcus simulans [23] = test: Antimicrobial activity against methicillin-susceptible coagulase-negative Staphylococcus simulans after 24 hrs by broth microdilution method; summary of the method: as §1
# [24] = system: Staphylococcus haemolyticus; test: Bactericidal activity against methicillin-resistant coagulase-negative Staphylococcus haemolyticus after 24 hrs by plate counting method; conditions: for MBC: Staphylococcus haemolyticus, 24 h
# [25] = system: Staphylococcus epidermidis; test: Bactericidal activity against methicillin-susceptible coagulase-negative Staphylococcus epidermidis after 24 hrs by plate counting method; conditions: for MBC: Staphylococcus epidermidis, 24 h; summary of the method: as §2
# Staphylococcus aureus [26] = test: Antimicrobial activity against methicillin-resistant Staphylococcus aureus assessed as susceptible isolates after 24 hrs by broth microdilution method
# Staphylococcus aureus [27] = test: Antimicrobial activity against methicillin-resistant Staphylococcus aureus assessed as intermediate resistant isolates after 24 hrs by broth microdilution method
# Staphylococcus aureus [28] = test: Antimicrobial activity against methicillin-susceptible Staphylococcus aureus assessed as resistant isolates after 24 hrs by broth microdilution method
# [29] = system: Staphylococcus haemolyticus; test: Antimicrobial activity against methicillin-resistant coagulase-negative Staphylococcus haemolyticus assessed as intermediate resistant isolates after 24 hrs by broth microdilution method
# Staphylococcus aureus [30] = test: Antimicrobial activity against methicillin-susceptible Staphylococcus aureus after 24 hrs by broth microdilution method; summary of the method: as §1
# Staphylococcus aureus [31] = test: Bactericidal activity against methicillin-susceptible Staphylococcus aureus after 24 hrs by plate counting method; conditions: for MBC: Staphylococcus aureus, 24 h; summary of the method: as §2
# [32] = system: Staphylococcus epidermidis; test: Antimicrobial activity against methicillin-susceptible coagulase-negative Staphylococcus epidermidis assessed as susceptible isolates after 24 hrs by broth microdilution method
# [33] = system: Staphylococcus haemolyticus; test: Antimicrobial activity against methicillin-resistant coagulase-negative Staphylococcus haemolyticus after 24 hrs by broth microdilution method; summary of the method: as §1
# Mammaliicoccus sciuri [34] = test: Antimicrobial activity against methicillin-susceptible coagulase-negative Staphylococcus sciuri assessed as resistant isolates after 24 hrs by broth microdilution method
# [35] = system: Staphylococcus epidermidis; test: Bactericidal activity against methicillin-resistant coagulase-negative Staphylococcus epidermidis after 24 hrs by plate counting method; conditions: for MBC: Staphylococcus epidermidis, 24 h
# Staphylococcus simulans [36] = test: Antimicrobial activity against methicillin-susceptible coagulase-negative Staphylococcus simulans assessed as susceptible isolates after 24 hrs by broth microdilution method; summary of the method: as §3
smiles,measurement,setting,value
C[C@H]1COc2c(N3CCN(C)CC3)c(F)cc3c(=O)c(C(=O)O)cn1c23.C[C@H]1COc2c(N3CCN(C)CC3)c(F)cc3c(=O)c(C(=O)O)cn1c23.O [LEVOFLOXACIN],MIC,Mammaliicoccus sciuri [1],0.25 µg/mL
same,MIC50,Mammaliicoccus sciuri [1],0.25 µg/mL
same,MIC90,Mammaliicoccus sciuri [1],4 µg/mL
same,Activity,Mammaliicoccus sciuri [2],15%
same,MIC,[3],0.25 µg/mL
same,MIC50,[3],0.25 µg/mL
same,MIC90,[3],4 µg/mL
same,Activity,Staphylococcus simulans [4],15%
same,Activity,Staphylococcus simulans [5],4%
same,Activity,Staphylococcus hominis [6],0%
same,MBC50,Mammaliicoccus sciuri [7],1 µg/mL
same,MBC90,Mammaliicoccus sciuri [7],4 µg/mL
same,MBC,Mammaliicoccus sciuri [7],0.5 µg/mL
same,Activity,[8],26%
same,MIC,Mammaliicoccus sciuri [9],0.25 µg/mL
same,MIC50,Mammaliicoccus sciuri [9],0.25 µg/mL
same,MIC90,Mammaliicoccus sciuri [9],0.5 µg/mL
same,Activity,Staphylococcus aureus [10],81%
same,MIC,Staphylococcus hominis [11],0.25 µg/mL
same,MIC50,Staphylococcus hominis [11],0.25 µg/mL
same,MIC90,Staphylococcus hominis [11],4 µg/mL
same,Activity,Staphylococcus aureus [12],4%
same,Activity,Staphylococcus simulans [13],15%
same,Activity,Staphylococcus hominis [14],26%
same,Activity,[15],96%
same,MIC,[16],0.25 µg/mL
same,MIC50,[16],0.25 µg/mL
same,MIC90,[16],0.5 µg/mL
same,Activity,[17],59%
same,Activity,Mammaliicoccus sciuri [18],59%
same,Activity,Mammaliicoccus sciuri [19],96%
same,Activity,Staphylococcus hominis [20],96%
same,MBC50,Staphylococcus hominis [21],1 µg/mL
same,MBC90,Staphylococcus hominis [21],4 µg/mL
same,MBC,Staphylococcus hominis [21],0.5 µg/mL
same,Activity,Staphylococcus aureus [22],82%
same,MIC,Staphylococcus simulans [23],0.25 µg/mL
same,MIC50,Staphylococcus simulans [23],0.25 µg/mL
same,MIC90,Staphylococcus simulans [23],0.5 µg/mL
same,MBC50,[24],4 µg/mL
same,MBC90,[24],16 µg/mL
same,MBC,[24],0.5 µg/mL
same,MBC50,[25],1 µg/mL
same,MBC90,[25],4 µg/mL
same,MBC,[25],0.5 µg/mL
same,Activity,Staphylococcus aureus [26],18%
same,Activity,Staphylococcus aureus [27],0%
same,Activity,Staphylococcus aureus [28],15%
same,Activity,[29],15%
same,MIC,Staphylococcus aureus [30],0.125 µg/mL
same,MIC50,Staphylococcus aureus [30],0.125 µg/mL
same,MIC90,Staphylococcus aureus [30],8 µg/mL
same,MBC50,Staphylococcus aureus [31],1 µg/mL
same,MBC90,Staphylococcus aureus [31],8 µg/mL
same,MBC,Staphylococcus aureus [31],0.125 µg/mL
same,Activity,[32],96%
same,MIC,[33],0.25 µg/mL
same,MIC50,[33],0.25 µg/mL
same,MIC90,[33],4 µg/mL
same,Activity,Mammaliicoccus sciuri [34],4%
same,MBC50,[35],4 µg/mL
same,MBC90,[35],16 µg/mL
same,MBC,[35],0.5 µg/mL
same,Activity,Staphylococcus simulans [36],96%
CN(C)[C@@H]1C(O)=C(C(N)=O)C(=O)[C@@]2(O)C(O)=C3C(=O)c4c(O)cccc4[C@@](C)(O)[C@H]3C[C@@H]12 [TETRACYCLINE],MIC50,Mammaliicoccus sciuri [1],1 µg/mL
same,MIC90,Mammaliicoccus sciuri [1],64 µg/mL
same,Activity,Mammaliicoccus sciuri [2],7%
same,MIC50,[3],1 µg/mL
same,MIC90,[3],64 µg/mL
same,Activity,Staphylococcus simulans [4],7%
same,Activity,Staphylococcus simulans [5],4%
same,Activity,Staphylococcus hominis [6],19%
same,MBC50,Mammaliicoccus sciuri [7],8 µg/mL
same,MBC90,Mammaliicoccus sciuri [7],128 µg/mL
same,MBC,Mammaliicoccus sciuri [7],1 µg/mL
same,Activity,[8],18%
same,MIC,Mammaliicoccus sciuri [9],0.5 µg/mL
same,MIC50,Mammaliicoccus sciuri [9],0.5 µg/mL
same,MIC90,Mammaliicoccus sciuri [9],32 µg/mL
same,Activity,Staphylococcus aureus [10],70%
same,MIC50,Staphylococcus hominis [11],1 µg/mL
same,MIC90,Staphylococcus hominis [11],64 µg/mL
same,Activity,Staphylococcus aureus [12],19%
same,Activity,Staphylococcus simulans [13],7%
same,Activity,Staphylococcus hominis [14],18%
same,Activity,[15],69%
same,MIC,[16],0.5 µg/mL
same,MIC50,[16],0.5 µg/mL
same,MIC90,[16],32 µg/mL
same,Activity,[17],75%
same,Activity,Mammaliicoccus sciuri [18],75%
same,Activity,Mammaliicoccus sciuri [19],69%
same,Activity,Staphylococcus hominis [20],69%
same,MBC50,Staphylococcus hominis [21],8 µg/mL
same,MBC90,Staphylococcus hominis [21],128 µg/mL
same,MBC,Staphylococcus hominis [21],1 µg/mL
same,MIC,Staphylococcus simulans [23],0.5 µg/mL
same,MIC50,Staphylococcus simulans [23],0.5 µg/mL
same,MIC90,Staphylococcus simulans [23],32 µg/mL
same,MBC50,[24],4 µg/mL
same,MBC,[24],0.5 µg/mL
same,MBC50,[25],8 µg/mL
same,MBC90,[25],128 µg/mL
same,MBC,[25],1 µg/mL
same,Activity,Staphylococcus aureus [26],30%
same,Activity,Staphylococcus aureus [27],0%
same,Activity,Staphylococcus aureus [28],11%
same,Activity,[29],7%
same,MIC50,Staphylococcus aureus [30],4 µg/mL
same,MIC90,Staphylococcus aureus [30],8 µg/mL
same,MBC50,Staphylococcus aureus [31],8 µg/mL
same,MBC90,Staphylococcus aureus [31],32 µg/mL
same,MBC,Staphylococcus aureus [31],1 µg/mL
same,Activity,[32],69%
same,MIC50,[33],1 µg/mL
same,MIC90,[33],64 µg/mL
same,Activity,Mammaliicoccus sciuri [34],12%
same,MBC50,[35],4 µg/mL
same,MBC,[35],0.5 µg/mL
same,Activity,Staphylococcus simulans [36],69%
